Measurements gathered from unrelated publications.
Target: Tyrosine-protein kinase BTK (BTK, Homo sapiens, UniProt Q06187)

O=C(c1ccc(Nc2nccc(-c3cc4ccccc4s3)n2)cc1)N1CCC(N2CCCC2)CC1 — remaining binding (binding; competition with immobilised ligand; 1 µM): 87%
CCN1CCN(Cc2ccc(C(=O)Nc3ccc(C)c(Oc4ccc5c(c4)CC(=O)N5)c3)cc2C(F)(F)F)CC1 — remaining binding (binding; competition with immobilised ligand; 1 µM): 100%
C[C@@H]1CCN(c2nccc(-c3cnn4ncccc34)n2)C1 — remaining binding (binding; 1 µM): 90%
O=C(Nc1cccnn1)N1CC(C/C=C/c2cncc(Oc3ccc(C(F)(F)F)cn3)n2)C1 — remaining binding (cell-free assay; competition with immobilised ligand; 1 µM): 59%
Cc1ccc(-n2nc(C(C)(C)C)cc2NC(=O)Nc2ccc(-n3c(N)c(C(N)=O)c4nc5ccc(NCCCN)cc5nc43)cc2)cc1 — remaining binding (cell-free assay; competition with immobilised ligand; 1 µM): 3.3%
N#Cc1ccccc1CSc1nnc2c(n1)[nH]c1ccccc12 — remaining binding (binding; competition with immobilised ligand; 10 µM): 100%
N#Cc1ccc(Nc2ccc3[nH]c(=O)[nH]c3c2)c(Cl)c1 — remaining binding (cell-free assay; competition with immobilised ligand; 1 µM): 100%
c1cnn2ncc(-c3ccnc(N4CCC45COC5)n3)c2c1 — remaining binding (binding; 1 µM): 89%
C[C@@H]1CN(c2ccc3ncc(-c4ccc5[nH]nc(C6CC6)c5c4)n3n2)C[C@H](C)O1 — remaining binding (binding; competition with immobilised ligand; 0.5 µM): 89%
CC1CCCN1c1nccc(-c2cnn3ncccc23)n1 (stereo not drawn) — remaining binding (binding; 1 µM): 100%
O=C(c1ccc(Nc2ncc(Cl)c(-c3ccc(Cl)s3)n2)cc1)N1CCC(N2CCCC2)CC1 — remaining binding (binding; competition with immobilised ligand; 1 µM): 64%
Cn1cc(Cl)c2c(Oc3c(F)cc(Nc4cc(Cl)nc(N)n4)cc3F)ccnc21 — remaining binding (cell-free assay; competition with immobilised ligand; 0.1 µM): 84%
CN(C)c1ncc(F)c(-c2cnn3ncccc23)n1 — remaining binding (binding; 1 µM): 75%
CNC(=O)[C@@H]1CC[C@@H](n2c(-c3ccc4cnccc4c3)nc3ccc(C(=O)NCc4cccc(C(N)=O)c4)cc32)C1 — remaining binding (binding; competition with immobilised ligand; 1 µM): 96%
CC(C)(C)c1ccc(-c2nc(CBr)nn2-c2cccc(O)c2)cc1 — remaining binding (cell-free assay; competition with immobilised ligand; 10 µM): 83%
O=C(c1ccc(Nc2ncc(Cl)c(-c3cc4ccccc4s3)n2)cc1)N1CCC(N2CCCC2)CC1 — remaining binding (binding; competition with immobilised ligand; 1 µM): 63%
CC(=O)Nc1c(C(C)=O)c(=O)n(C)c2nc(-c3ccc(Cl)cc3Cl)c(-c3ccc(Cl)cc3)cc12 — remaining binding (cell-free assay; competition with immobilised ligand; 1 µM): 88%
O=C(NCC1CCOCC1)c1n[nH]cc1NC(=O)c1c(F)cccc1F — remaining binding (binding; competition with immobilised ligand; 1 µM): 91%
CS(=O)(=O)N1CCCC(NC(=O)[C@H](CCC2CCCCC2)NC(=O)c2ccc(CNc3ncnc4c3nnn4-c3ccccc3)cc2)C1 (stereo partly drawn) — remaining binding (cell-free assay; competition with immobilised ligand; 0.1 µM): 100%
COc1ncc2cc3ccccc3nc2c1C#N — remaining binding (cell-free assay; competition with immobilised ligand; 5 µM): 100%
CN(C)c1nccc(-c2cnn3ncccc23)n1 — remaining binding (binding; 1 µM): 85%
CN(c1ccnc(CNc2nc(Nc3ccc4c(c3)CC(=O)N4)ncc2C(F)(F)F)n1)S(C)(=O)=O — remaining binding (cell-free assay; competition with immobilised ligand; 1 µM): 63%
COc1ccnn2ncc(-c3ccnc(N(C)C)n3)c12 — remaining binding (binding; 1 µM): 94%
Cc1nc(C2CCN(C(=O)c3ccc(OC(F)(F)F)cc3N)CC2)c2ncc(N3CCN(C)CC3)cc2n1 — remaining binding (cell-free assay; competition with immobilised ligand; 1 µM): 87%
